The test system of assay [1] is TβRI-ED. To be noted: TGF-β alone; cited from earlier work.
In assay [2] the target is T1, TβRII-ED (residues 1-137) (Homo sapiens, UniProt P37173). The assay is described as follows: SPR, TβRII-ED. The assay is classed as binding. A digest of the protocol: (§1)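 CM5 chip with HBS (pH 7.4) running buffer. TβRI-ED (residues 7-91), TβRII-ED (1-137) and endoglin-ED (26-586) were amine-coupled (EDC/NHS) from 20 μg/mL in 10 mM NaOAc pH 5.0 to about 3600, 1900 and 7300 RU, then blocked with ethanolamine. The protein-free reference signal was subtracted. Surfaces were regenerated with 100 mM HCl for 30 s.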

Assay [3] deals with TGF-β responsive SBE(CAGA)12-luciferase reporter, Mv1Lu cells. The assay is described as follows: Reporter gene assay, SBE. The assay is classed as cell-based, mink. Conditions: 10 μM SB-431542; 10 pM TGF-β1. The method in brief: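 Mv1Lu cells stably carrying the SBE(CAGA)12-Luc reporter were grown in DMEM with 10% FBS. About 4000 cells were plated and left to attach overnight. Medium was changed to DMEM with 0.2% FBS 4 h before treatment. Cells received TGF-β1, TGF-β1 with serial dilutions of test peptide, or peptide alone, with untreated cells as control, in triplicate. After 18-24 h, Bright-Glo luminescence was normalised to cell number by CellTiter-Glo.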

Assay [4] concerns the target TβRII. Conditions: read-out: Kd (binding to two copies of TβRII); approximate (~) range; cited from earlier work.
In assay [5] the target is T1, TβRII-ED (residues 1-137). The experiment in a line: competition ELISA. The class given is binding. The method in brief:
(§2)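 Equimolar TβRI-ED (residues 1-101, 1.0 μg) or TβRII-ED (1-137, 1.5 μg), E. coli-expressed and refolded, was coated at 4 °C for 12 h. For Kd, M13 phage clones at various concentrations were bound for 1 h at room temperature in 2% BSA/PBS/0.5% Tween 20, with BSA wells as control. For IC50, fixed phage near its apparent Kd was mixed with varying peptide. Read-out was anti-M13-HRP, then ABTS/H2O2 for 30 min and A405; mean ± SD.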
(An ELISA detects its analyte on a solid surface through an enzyme-linked reagent.)

Assay [6] concerns the target T2, TβRI-ED (Homo sapiens, UniProt P36897).
T2 sequence (P36897 25-125): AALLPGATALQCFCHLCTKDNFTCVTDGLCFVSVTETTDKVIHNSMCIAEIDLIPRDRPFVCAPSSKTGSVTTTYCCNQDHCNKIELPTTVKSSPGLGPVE
The assay is described as follows: competition ELISA. The assay is classed as binding. A digest of the protocol:
as §2

The test system of assay [7] is ActRII-ED. The assay is described as follows: SPR, ActRII-ED. The class given is binding, human. To be noted: verification of immobilized receptor activity. The method in brief:
(§3)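 In a separate run, recombinant human β-glycan-ED (residues 21-781), BMPR-IA-ED (Gln24-Arg152, Fc chimera) and ActRII-ED (Ser25-Pro134, Fc chimera) were amine-coupled on a CM5 chip to about 1600, 3300 and 4300 RU. Serial dilutions of peptide-bearing dendrimer in HBS, within 2.9 nM–6 μM, were injected for 5 min with 5 min dissociation at 10 μL/min. Reference subtraction and HCl regeneration were used.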
Background: SPR reads the build-up and loss of mass on a sensor chip optically.

The subject of assay [8] is BMPR-IA-ED. The assay is described as follows: SPR, BMPR-IA-ED. The assay is classed as binding, human. Conditions: verification of immobilized receptor activity. The method in brief: as §3
In assay [9] the target is artificially dimerized TβRII-ED. Conditions: previous SPR studies; cited from earlier work.
In assay [10] the target is T3, TβRI-ED (residues 7-91) (Homo sapiens, UniProt P36897).
T3 sequence (P36897 31-115): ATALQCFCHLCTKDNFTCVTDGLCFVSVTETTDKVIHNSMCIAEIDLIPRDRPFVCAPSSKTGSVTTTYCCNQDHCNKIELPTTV
The experiment in a line: SPR, TβRI-ED. Conditions: TGF-β1 41 pM to 30 nM. The assay is classed as binding. The method in brief:
as §1

In assay [11] the target is monomeric TβRII-ED. Conditions: previous SPR studies; cited from earlier work.

Entries after “also recorded” stand apart in the source; their conditions may differ. Ends that are not written are not given here.

In general, IC50 refers to the concentration needed to halve the response being measured. Lower therefore signals higher potency.

For the compound “TGF-β: transforming growth factor β, generic wording; TGF-β1 in the authors' own experiments”, in assay [1], the “affinity for TβRI-ED” value was “weak affinity”. In [2] (binding to TβRII-ED, SPR), this compound came in with a saturating concentration of 10 nM.
Regarding `NC(=O)c1ccc(-c2nc(-c3ccc4c(c3)OCO4)c(-c3ccccn3)[nH]2)cc1` [SB-431542], the “inhibition of TGF-β-induced luciferase gene expression” value in assay [3] was “completely blocked; also recorded: inhibited TGF-β regulated luciferase gene expression”.
Turning to TGF-β3: TGF-β isoform 3, in [4], the Kd was 0.005 to 0.03 nM.
For the compound MHRMPSFLPTTL [Pep2], in assay [5], the half-inhibitory concentration (IC50) is 274 µM and the Kd was about 10 µM. In [6], this compound registered a half-inhibitory concentration (IC50) of 256 µM and a Kd of about 10 µM.
As to “BMP-4: known ligand of BMPR-IA and ActRII”, the “binding of BMP-4” value in assay [7] and in assay [8] was “ability to bind BMP-4” throughout.
In the case of LTGKNFPMFHRN [Pep1], the IC50 in assay [5] was determined as 156 µM; in assay [6], 110 µM. Further, the Kd in assay [5] and in assay [6] was about 10 µM in each case.
“TGF-β1: Recombinant human TGF-β1, disulfide-linked homodimer growth factor”: the Kd in assay [9] was about 5 pM; in assay [4], 0.005 to 0.03 nM; in assay [11] it was about 0.1 µM; in assay [2] (read-out: apparent Kd, TGF-β1 41 pM to 30 nM, dose dependent SPR responses, surface a mixture of monomeric and dimeric receptor), about 0.0014 µM. Besides, the “binding to TβRI-ED surface” value in assay [10] is given as “did not bind detectably; also recorded: no observable affinity”.
